Experimental data taken from ChEMBL document CHEMBL2034912, “Synthesis of 4-methylcoumarin derivatives containing 4,5-dihydropyrazole moiety to scavenge radicals and to protect DNA” (Eur J Med Chem, 2012).
Active and inactive are the calls of the source.

What was measured:
Assay type in all cases: functional
[1] = Antioxidant activity assessed as ABTS radical scavenging activity at 40 uM
Procedure, shortened: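 ABTS (4.0 mM) oxidized with 1.41 mM K₂S₂O₈ for 16 h to form the radical cation, then diluted with ethanol to absorbance about 0.70. Compound added at 0.04 mM, and absorbance decay at 734 nm followed over time. Number of radicals trapped (n) is the depleted ABTS radical concentration divided by antioxidant concentration.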

[2] = system: Radical scavenging activity; assay: Antioxidant activity assessed as DPPH radical scavenging activity at 40 uM
Procedure, shortened: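 DPPH dissolved in ethanol to absorbance about 1.00 at 517 nm (ε […] M⁻¹ cm⁻¹). Compound added as an ethanol solution at a single final concentration, and the decay of DPPH absorbance recorded.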

[3] = Antioxidant activity against AAPH-induced DNA oxidation assessed as decrease in thiobarbituric acid reactive substances at 80 to 200 uM measured every 120 mins by spectrophotometry
Procedure, shortened: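 DNA (final 2.0 mg/mL) and AAPH (final 4.0 mM) in phosphate buffer with 10.0 mM EDTA; test compounds added in DMSO across various concentrations; 2.0 mL aliquots incubated at 37 °C. Three tubes withdrawn every 120 min, cooled, treated with TBA and 3.0% trichloroacetic acid, then boiled 15 min; TBARS absorbance read. Inhibition period (t_inh) fitted linearly against concentration.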

Measured: Activity

O=c1ccc2cc3ccoc3c(O)c2o1
active: all assays above

COc1cc(C2CC(c3c(O)ccc4c(C)cc(=O)oc34)=NN2C(C)=O)ccc1O (centres undefined)
active: all assays above

CC(=O)N1N=C(c2c(O)ccc3c(C)cc(=O)oc23)CC1c1ccc(O)cc1O (centres undefined)
active: all assays above

COc1cc(C2CC(c3c(O)ccc4c(C)cc(=O)oc34)=NN2)ccc1O (centres undefined)
active: all assays above

CC(=O)N1N=C(c2c(O)ccc3c(C)cc(=O)oc23)CC1c1cccc([N+](=O)[O-])c1 (centres undefined)
active: all assays above

CC(=O)N1N=C(c2c(O)ccc3c(C)cc(=O)oc23)CC1c1ccccc1O (centres undefined)
active: all assays above

CC(=O)N1N=C(c2c(O)ccc3c(C)cc(=O)oc23)CC1c1ccc(O)c(O)c1 (centres undefined)
active: all assays above

Cc1cc(=O)oc2c(C3=NNC(c4cccc([N+](=O)[O-])c4)C3)c(O)ccc12 (centres undefined)
active: all assays above
